Results taken from ChEMBL document CHEMBL5104118, “Structure-activity relationships of hydrophobic alkyl acrylamides as tissue transglutaminase inhibitors” (RSC Med Chem, 2022).
Calls of active or inactive are those of the source. No cut-off for these calls is given here.

Legend:
[1] = target: T1, Protein-glutamine gamma-glutamyltransferase (Homo sapiens, UniProt P21980); assay: Inhibition of recombinant human TG2 expressed in Escherichia coli assessed as inhibition constant using Cbz-Glu(gamma-p-nitrophenyl ester)Gly (AL5) as substrate by colorimetric assay
T1 sequence (P21980 whole entry): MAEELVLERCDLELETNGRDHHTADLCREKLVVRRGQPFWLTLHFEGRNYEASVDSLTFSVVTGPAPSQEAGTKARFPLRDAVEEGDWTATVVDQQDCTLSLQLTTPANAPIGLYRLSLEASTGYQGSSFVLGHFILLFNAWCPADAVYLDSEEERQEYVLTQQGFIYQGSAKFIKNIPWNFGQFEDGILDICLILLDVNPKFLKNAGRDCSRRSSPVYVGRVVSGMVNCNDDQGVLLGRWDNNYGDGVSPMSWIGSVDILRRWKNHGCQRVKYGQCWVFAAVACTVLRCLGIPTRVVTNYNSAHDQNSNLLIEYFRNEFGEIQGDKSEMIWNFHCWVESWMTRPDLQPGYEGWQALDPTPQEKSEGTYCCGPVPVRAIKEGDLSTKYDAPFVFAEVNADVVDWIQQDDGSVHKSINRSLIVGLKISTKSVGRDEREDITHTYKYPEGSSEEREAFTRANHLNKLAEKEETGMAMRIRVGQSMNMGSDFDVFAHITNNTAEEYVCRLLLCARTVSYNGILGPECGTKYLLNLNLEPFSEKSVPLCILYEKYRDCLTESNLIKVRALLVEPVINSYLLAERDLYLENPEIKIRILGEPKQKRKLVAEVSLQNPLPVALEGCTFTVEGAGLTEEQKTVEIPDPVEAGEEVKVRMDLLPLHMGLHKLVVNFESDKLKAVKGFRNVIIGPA
Outline: (§1)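 Kitz–Wilson conditions, triplicate, 25 °C: 50 mM MOPS pH 6.9, 7.5 mM CaCl2, 100 μM AL5, inhibitor 0.5–900 μM (varies by inhibitor), DMSO ≤5% v/v final; started with 5 mU/mL TG2; p-nitrophenolate read at 405 nm for 20 min. Mono-exponential fits give kobs; kobs vs [I] fitted to saturation model with α = 1+[S]/KM (KM 10 μM), giving kinact and KI; double reciprocal if unsaturated.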

[2] = target: T2, Protein-glutamine gamma-glutamyltransferase (Homo sapiens) (UniProt P21980); assay: Inhibition of recombinant human TG2 expressed in Escherichia coli assessed as Kinact using Cbz-Glu(gamma-p-nitrophenyl ester)Gly (AL5) as substrate by colorimetric assay; outline: as §1
T2 sequence (whole entry): T1 sequence (P21980 whole entry)

[3] = target: T2, Protein-glutamine gamma-glutamyltransferase (Homo sapiens); assay: Inhibition of GTP binding to recombinant human TG2 expressed in Escherichia coli incubated for 30 mins by GTP-gamma-S BODIPY assay
[4] = target: T2, Protein-glutamine gamma-glutamyltransferase (Homo sapiens); assay: Inhibition of recombinant human TG2 expressed in Escherichia coli assessed as Kinact/Ki ratio using Cbz-Glu(gamma-p-nitrophenyl ester)Gly (AL5) as substrate by colorimetric assay; outline: as §1

| SMILES | Ki [1] [µM] | Kinact [2] [min⁻¹] | inhibition [3] | Ratio [4] |
| --- | --- | --- | --- | --- |
| C=CC(=O)NCC(=O)N1CCN(C(=O)c2cccc3ccccc23)CC1 | 25 | 0.69 | Active | 27.5 10^3/M/min |
| C=CC(=O)NCC(=O)N1CCN(C(=O)C23CC4CC(CC(C4)C2)C3)CC1 | 3.2 | 1.34 | Active | 412 10^3/M/min |
| C=CC(=O)NCCCCC(=O)N1CCN(C(=O)c2cccc3ccccc23)CC1 | 142 | 0.44 | – | 3.1 10^3/M/min |
| C=CC(=O)NCCC(=O)N1CCN(S(=O)(=O)c2cccc3c(N(C)C)cccc23)CC1 | 64.5 | 0.25 | – | 3.9 10^3/M/min |
| C=CC(=O)NCCCCC(=O)N1CCN(C(=O)C23CC4CC(CC(C4)C2)C3)CC1 | 4.5 | 0.19 | – | 41.9 10^3/M/min |
| C=CC(=O)NCCCCC(=O)N1CCN(S(=O)(=O)c2cccc3c(N(C)C)cccc23)CC1 | 42 | 0.55 | – | 13.1 10^3/M/min |
| C=CC(=O)NCCCCCC(=O)N1CCN(C(=O)C23CC4CC(CC(C4)C2)C3)CC1 | 38 | 0.36 | – | 9.5 10^3/M/min |
| C=CC(=O)NCCCCCC(=O)N1CCN(S(=O)(=O)c2cccc3c(N(C)C)cccc23)CC1 | 27.4 | 0.23 | – | 8.6 10^3/M/min |
| C=CC(=O)NCC(=O)N1CCN(S(=O)(=O)c2cccc3ccccc23)CC1 | 6.51 | 0.7 | Active | 108 10^3/M/min |
| C=CC(=O)NCCC(=O)N1CCN(C(=O)c2cccc3ccccc23)CC1 | 51.6 | 0.13 | – | 2.4 10^3/M/min |
| C=CC(=O)NCCCCCC(=O)N1CCN(C(=O)c2cccc3ccccc23)CC1 | 109 | 0.46 | – | 4.2 10^3/M/min |
| C=CC(=O)NCCCC(=O)N1CCN(C(=O)c2cccc3ccccc23)CC1 | 134 | 0.45 | – | 3.3 10^3/M/min |
| C=CC(=O)NCC(=O)N1CCN(S(=O)(=O)c2cccc3c(N(C)C)cccc23)CC1 | 1.49 | 2.25 | Active | 1510 10^3/M/min |
| C=CC(=O)NCCCC(=O)N1CCN(S(=O)(=O)c2cccc3c(N(C)C)cccc23)CC1 | 74.2 | 0.54 | – | 7.3 10^3/M/min |
